Rows were chosen to be rich in hits. Some 2.3% of all compounds tested hit in one or more screens of this group.
NR2F2 inh – inhibitors of human COUP-TFII (NR2F2). P24468. HEK293T NGFI-A luciferase reporter, luminescence. inhibition, % at 8.6 µM. 370,000 tested, 0.7% active. AID 686940;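 active = inhibition above a per-plate cutoff, mean inhibition of test wells between control levels plus 3 SD, cut at about 38% in these data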;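 also: cells cotransfected with COUP-TFII expression vector driving the NGFI-A reporter; 0% = median of COUP-TF2 test wells and 100% = reporter-only cells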
Target sequence (P24468 whole entry, looked up): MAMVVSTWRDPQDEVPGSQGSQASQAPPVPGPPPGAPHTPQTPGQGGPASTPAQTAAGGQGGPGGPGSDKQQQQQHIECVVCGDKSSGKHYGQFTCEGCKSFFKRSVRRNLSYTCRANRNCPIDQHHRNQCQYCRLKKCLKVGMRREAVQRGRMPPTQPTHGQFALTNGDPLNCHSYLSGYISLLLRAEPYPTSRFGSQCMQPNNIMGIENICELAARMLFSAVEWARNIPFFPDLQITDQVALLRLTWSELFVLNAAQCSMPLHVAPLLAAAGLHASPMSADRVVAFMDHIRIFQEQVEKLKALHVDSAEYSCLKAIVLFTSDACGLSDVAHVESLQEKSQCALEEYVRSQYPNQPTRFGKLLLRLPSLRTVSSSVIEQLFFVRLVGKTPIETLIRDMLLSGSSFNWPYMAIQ
GalR3 antagonist – blocks the human galanin receptor 3 | HEK293 GalR3-CNG cAMP membrane potential fluorescence; galR3 body fused to GalR1 C-terminus | inhibition, % at 3 µM | 360,000 tested, 0.44% active;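 active = inhibition above the screen-wide average plus 3 SD, cut at about 13% in these data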;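 also: forskolin and galanin both at EC90 stimulate the cells; cAMP rise reported by CNG channel membrane potential dye signal; 0% = forskolin plus galanin with DMSO and 100% = forskolin alone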
NR2E3 ag-1 – human photoreceptor-specific nuclear receptor agonism. Q9Y5X4. CHO-S Gal4-NCOR/VP16-NR2E3 two-hybrid, luciferase. inhibition of corepressor binding, % at 3.98 µM. 360,000 tested, 0.35% active;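 active = inhibition above the mean of all tested compounds plus 3 SD, cut at about 70% in these data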;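 also: 0% = DMSO with NR2E3 transfected cells and 100% = cells lacking NR2E3 construct; higher means lower luciferase signal from less NR2E3 corepressor binding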
CHT PAM – human CHT allosteric activation. 310,000 tested, 0.49% active. B-score at 10 µM. Q9GZV3. CHT-expressing cells, membrane potential dye, choline EC20; stronger effect = higher value; LV-AA mutant CHT in HEK293 cells;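 active = initial fluorescence not abnormally high and integrated response B-score, plate-corrected, over 3 SD above library mean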
NR2E3 ag-2 – activates human photoreceptor nuclear receptor NR2E3. GST-NR2E3/biotin-RetCOR TR-FRET, 1536-well. AID 2300. inhibition of corepressor binding, % at 4.78 µM. Q9Y5X4. 320,000 tested, 0.12% active;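 active = percent inhibition above the cutoff of mean plus 3 SD of all tested compounds, set per screening campaign, cut at about 20% in these data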;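 also: 0% = DMSO wells and 100% = biotin wells as full block of FRET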
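system = GST-tagged NR2E3 plus biotinylated RetCOR corepressor | input = 1.35 nM GST-NR2E3 | also added = 7 nM biotin-RetCOR | schedule = 5 h incubation at 4 °C | measured by = TR-FRET with europium anti-GST and streptavidin-D2, 340 nm excitation | read-out = percent loss of FRET ratio relative to control wells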
CHT inh – human CHT choline transport inhibition | Q9GZV3 | CHT-expressing cells, membrane potential dye, choline response; stronger effect = lower value | B-score at 10 µM | 310,000 tested, 0.86% active | AID 488975;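 active = B-score over 3 SD under the library average, and starting fluorescence ratio not unusually high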;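 also: choline stimulus applied at its EC90 after an EC20 pre-addition; B-score computed on integrated fluorescence ratio after choline addition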
Gal4-VP16 ctr – inhibits VP16 reporter, flagging COUP-TFII antagonist hits; shares compounds with NR2F2 inh; HEK293 Gal4-VP16 luciferase reporter, luminescence; inhibition, % at 8.5 µM; 2,500 tested, 25% active; in the data active = inhibition above about 13%
COUP-TFII conf – COUP-TFII (NR2F2) inhibition, confirmation assay | HEK293 NGFI-A luciferase reporter, luminescence | 2,500 tested, 45% active | shares compounds with NR2F2 inh | AID 687008 | inhibition, % at 8.5 µM;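 active = mean inhibition over three repeats above a set limit taken from the earlier primary screen, cut at about 38% in these data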;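 also: 100% = cells given the luciferase reporter alone without the COUP-TF2 vector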
An asterisk follows results filed as active; i = inactive; x = no result given.

SMILES	NR2F2 inh	GalR3 antagonist	NR2E3 ag-1	CHT PAM	NR2E3 ag-2	CHT inh	Gal4-VP16 ctr	COUP-TFII conf
O=C(O)CCCc1ccc2c(c1)CCc1ccccc1-2	75*	-3	-13	i	4	i	57*	49*
COc1ccc2cc3cc(C(=O)Nc4cc(OC)c(OC)c(OC)c4)oc3nc2c1	50*	-5	-2	i	1	i	-6	19
Cc1cccc(NC(=O)c2ccc(C3SCC(=O)N3CCc3ccccc3)cc2)c1 (stereo not given)	45*	2	12	i	0	i	4	12
CCn1cc(C(=O)N2CCN(Cc3ccc(C)cc3)CC2)c(=O)c2ccc(C)nc21	26	x	x	x	x	x	x	x
COc1ccc(CC(=O)Nc2ccc(-c3cn4cccc(C)c4n3)cc2)cc1OC	-5	-6	-23	i	-3	i	x	x
N#CCc1ccc(OC[C@@H](O)CN2CCC(C(O)(c3ccccc3)c3ccccc3)CC2)cc1	0	x	x	x	x	x	x	x
Cc1ccc(OCc2nn3c(C4CCCCC4)nnc3s2)cc1	-22	x	x	x	x	x	x	x
Cc1cccc2nc(CSc3nnc4ccccn34)cn12	-47	-4	-76	i	-3	i	x	x
CC1=CC2(C(Cc3ccccc3)N(CC3CC3)C(=NC(=O)c3ccccc3)N2C(=O)OCc2ccccc2)n2c(=O)n(-c3ccccc3)c(=O)n2C1 (stereo not given)	-9	x	x	x	x	x	x	x
Cc1c(CC(=O)NCCCC(=O)O)c(=O)oc2cc3c(cc12)CCC(C)(C)O3	51*	-6	-37	i	-1	i	61*	37
COCCn1c(SCc2cccc([N+](=O)[O-])c2)nc2ccccc2c1=O	19	-11	-25	i	4	i	x	x
COc1ccc(-c2sc3ccc(N4CCOCC4)cc3c2C#CC(C)(C)O)cc1	-5	-2	8	x	5	x	x	x
Cc1ccccc1Cn1nc(C)c(NC(=O)c2noc3c2CCCC3)c1C	1	-7	-7	i	0	i	x	x
Cc1c(CCC(=O)N[C@@H](C)C(=O)O)c(=O)oc2cc3oc4c(c3cc12)CCCC4	47*	-11	-7	i	0	i	33*	36
O=C(Nc1ccc(N2CCCCCC2)cc1)c1cccc(S(=O)(=O)N2CCOCC2)c1	46*	-6	33	x	-1	x	-2	38*
C=C(C)/C=C1/C(Cc2ccccc2)N(CC2CC2)C(=N)N1C(=O)OCc1ccccc1 (stereo not given)	10	x	x	x	x	x	x	x
COc1ccc(-n2c(C)c(C(C)=O)c3cc(O)ccc32)cc1	44*	1	-44	x	x	x	10	18
Cc1cc(Cl)ccc1OCC(=O)Nc1ccncc1	40*	55*	12	i	4	i	-28	23
Cn1c(=O)oc2cc(S(=O)(=O)NCc3ccncc3)ccc21	44*	-3	1	i	2	i	-8	-4
O=C(OC12CCCN(C1)/C(=C/c1ccc(Cl)cc1)C2)c1ccccc1 (stereo not given)	26	x	x	x	x	x	x	x
O=C(CCCN1C(=O)/C(=C/c2cccs2)SC1=S)NNC(=O)c1cccnc1	10	-8	11	i	1	i	x	x
CCC(NC(=O)c1ccc2c(ccn2Cc2cccc(-c3ccc(C(=O)O)cc3)c2)c1)c1ccccc1 (stereo not given)	0	x	x	x	x	x	x	x
Cc1c(/C(O)=C2/C(=O)C(=O)N(CCN3CCOCC3)C2c2ccco2)cnn1-c1ccccc1 (stereo not given)	60*	-4	34	x	x	x	1	46*
